In the array DNA melting data of Ke et al. (doi:10.1101/2024.01.08.574731):

How the values were obtained:
[1] = folding enthalpy; higher = less favourable; fluorescence melt of hairpins on a sequencing array, two-state fit; conditions: sodium 0.088 M
Procedure, shortened: (§1)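 Bootstrapped two-state fits yielded melting temperature and folding enthalpy for library hairpins. Cy3 fluorescence, with annealed Cy3 and quencher oligos, was imaged on a sequenced MiSeq flow cell in 50 mM Na-HEPES pH 8.0, 25 mM NaCl in 2.5 °C steps up to 60 °C, and normalised to pre-quench Cy3 and to control constructs. Four replicates were combined by inverse variance, and fitted temperatures were raised by 9.35 °C to match UV melts.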

[2] = melting temperature; fluorescence melt of hairpins on a sequencing array, two-state fit, raised by 9.35 °C to match UV melts; conditions: sodium 0.088 M
Procedure, shortened: as §1

Sequence: GGCCAAGAAATTGGCC ((((((....))))))
- folding enthalpy [1]: -40.1 kcal/mol
- Tm [2]: 64.4 °C

Sequence: GGCCAAGGAAACTCGGCC ((((.((....)).))))
- folding enthalpy [1]: -34 kcal/mol
- Tm [2]: 50.7 °C

Sequence: GGCCAAGGAAACTTGACC ((.((((....)))).))
- folding enthalpy [1]: -30.3 kcal/mol
- Tm [2]: 43.1 °C

Sequence: GGCCACACGAAAGTGGCC (((..(((....))))))
- folding enthalpy [1]: -39.1 kcal/mol
- Tm [2]: 67.5 °C

Sequence: GGCCACCGAAAGGTAGCC (((.(((....))).)))
- folding enthalpy [1]: -38.3 kcal/mol
- Tm [2]: 57.5 °C

Sequence: GGCCACGAAAGTGAAGCC ((((((....)))..)))
- folding enthalpy [1]: -31.9 kcal/mol
- Tm [2]: 53.5 °C

Sequence: GGCCACGAAAGTGACGCC ((((((....)))..)))
- folding enthalpy [1]: -21.7 kcal/mol
- Tm [2]: 52.1 °C

Sequence: GGCCACGAAAGTGCCGCC ((((((....)))..)))
- folding enthalpy [1]: -32 kcal/mol
- Tm [2]: 59.8 °C

Sequence: GGCCACGAAAGTGCGGCC ((((((....)))..)))
- folding enthalpy [1]: -39.6 kcal/mol
- Tm [2]: 55.6 °C

Sequence: GGCCACGGAAACGCGACC ((.(.((....)).).))
- folding enthalpy [1]: -25.8 kcal/mol
- Tm [2]: 36.7 °C

Sequence: GGCCAGCGAAAGCTCGCC (((.(((....))).)))
- folding enthalpy [1]: -38.9 kcal/mol
- Tm [2]: 53.4 °C

Sequence: GGCCAGGGAAACCCAGCC (((..((....))..)))
- folding enthalpy [1]: -30.5 kcal/mol
- Tm [2]: 42.1 °C

Sequence: GGCCAGGGAAACCTGGTC (.(((((....))))).)
- folding enthalpy [1]: -33.5 kcal/mol
- Tm [2]: 57.6 °C

Sequence: GGCCAGGGAAACTTGGCC (((((.(....).)))))
- folding enthalpy [1]: -35.7 kcal/mol
- Tm [2]: 57 °C

Sequence: GGCCATGGAAACGTGGCC (((((.(....).)))))
- folding enthalpy [1]: -52.1 kcal/mol
- Tm [2]: 62 °C

Sequence: GGCCCACGAAAGTGTGCC (((.(((....))).)))
- folding enthalpy [1]: -49.1 kcal/mol
- Tm [2]: 58.1 °C

Sequence: GGCCCAGGAAACTAGGCC ((((.((....)).))))
- folding enthalpy [1]: -30.3 kcal/mol
- Tm [2]: 48.1 °C

Sequence: GGCCCCCGAAAGGGCGCC (((.(((....))).)))
- folding enthalpy [1]: -24.8 kcal/mol
- Tm [2]: 58.3 °C

Sequence: GGCCCCGAAAGGGAGGCC ((((((....)))..)))
- folding enthalpy [1]: -26.9 kcal/mol
- Tm [2]: 64.5 °C

Sequence: GGCCCCGAAAGGGCAGCC ((((((....)))..)))
- folding enthalpy [1]: -12.8 kcal/mol
- Tm [2]: 58.6 °C

Sequence: GGCCCCGAAAGGGGTGCC ((((((....)))..)))
- folding enthalpy [1]: -12.1 kcal/mol
- Tm [2]: 59.1 °C

Sequence: GGCCGAACGAAAGTTGCC (((..(((....))))))
- folding enthalpy [1]: -23.5 kcal/mol
- Tm [2]: 38.9 °C

Sequence: GGCCGACGAAAGTCAGCC (((.(((....))).)))
- folding enthalpy [1]: -35.5 kcal/mol
- Tm [2]: 59.4 °C

Sequence: GGCCGAGCGAAAGCTGCC (((..(((....))))))
- folding enthalpy [1]: -21.4 kcal/mol
- Tm [2]: 50.7 °C

Sequence: GGCCGAGGAAACCCGGCC (((((.(....).)))))
- folding enthalpy [1]: -36.9 kcal/mol
- Tm [2]: 65.5 °C

Sequence: GGCCGAGGAAACTCGACC ((.((((....)))).))
- folding enthalpy [1]: -35 kcal/mol
- Tm [2]: 51.4 °C

Sequence: GGCCGCCGAAAGGCAGCC (((.(((....))).)))
- folding enthalpy [1]: -25.5 kcal/mol
- Tm [2]: 67.4 °C

Sequence: GGCCGCCGAAAGGCTGCC (((.(((....))).)))
- folding enthalpy [1]: -30.7 kcal/mol
- Tm [2]: 65.5 °C

Sequence: GGCCGCGAAAGCGAAGCC ((((((....)))..)))
- folding enthalpy [1]: -27.7 kcal/mol
- Tm [2]: 58.9 °C

Sequence: GGCCGCGAAAGCGGTGCC ((((((....)))..)))
- folding enthalpy [1]: -10 kcal/mol
- Tm [2]: 55.7 °C

Sequence: GGCCGCGGAAACGCAGCC (((.(((....))).)))
- folding enthalpy [1]: -38.1 kcal/mol
- Tm [2]: 61.3 °C

Sequence: GGCCGGCGAAAGCCTGCC (((.(((....))).)))
- folding enthalpy [1]: -29.7 kcal/mol
- Tm [2]: 65.2 °C

Sequence: GGCCGTCCGAAAGGAGCC (((..(((....))))))
- folding enthalpy [1]: -15.8 kcal/mol
- Tm [2]: 43.4 °C

Sequence: GGCCTACGAAAGTAAGCC (((.(((....))).)))
- folding enthalpy [1]: -35 kcal/mol
- Tm [2]: 49.5 °C

Sequence: GGCCTACGAAAGTAGCC (((.(((....))))))
- folding enthalpy [1]: -22.4 kcal/mol
- Tm [2]: 53.6 °C

Sequence: GGCCTAGGAAACTAAGCC (((.(((....))).)))
- folding enthalpy [1]: -20.1 kcal/mol
- Tm [2]: 38.2 °C

Sequence: GGCCTAGGAAACTAGACC ((.((((....)))).))
- folding enthalpy [1]: -28.6 kcal/mol
- Tm [2]: 40.6 °C

Sequence: GGCCTAGGAAACTGGGCC ((((.((....)).))))
- folding enthalpy [1]: -47.7 kcal/mol
- Tm [2]: 57.9 °C

Sequence: GGCCTCCGAAAGGAAGCC (((.(((....))).)))
- folding enthalpy [1]: -40.9 kcal/mol
- Tm [2]: 55.5 °C

Sequence: GGCCTCGAAAGAGGAGCC ((((((....)))..)))
- folding enthalpy [1]: -14.5 kcal/mol
- Tm [2]: 47.2 °C

Sequence: GGCCTCGAAAGAGGCGCC ((((((....)))..)))
- folding enthalpy [1]: -6.36 kcal/mol
- Tm [2]: 66.5 °C

Sequence: GGCCTGCGAAAGCAGCC (((.(((....))))))
- folding enthalpy [1]: -15.8 kcal/mol
- Tm [2]: 61.1 °C

Sequence: GGCCTGGGAAACCAGACC ((.((((....)))).))
- folding enthalpy [1]: -30.1 kcal/mol
- Tm [2]: 49 °C

Sequence: GGCCTTACGAAAGTAGCC (((..(((....))))))
- folding enthalpy [1]: -22.1 kcal/mol
- Tm [2]: 36.8 °C

Sequence: GGCCTTGCGAAAGCAGCC (((..(((....))))))
- folding enthalpy [1]: -15.8 kcal/mol
- Tm [2]: 45.2 °C

Sequence: GGCCTTGGAAACAAGGTC (.(((((....))))).)
- folding enthalpy [1]: -34.4 kcal/mol
- Tm [2]: 55.7 °C

Sequence: GGCGAACGAAAGTTAGCC (((.(((....))).)))
- folding enthalpy [1]: -34.4 kcal/mol
- Tm [2]: 59.8 °C

Sequence: GGCGAACGAAAGTTTGCC (((.(((....))).)))
- folding enthalpy [1]: -37 kcal/mol
- Tm [2]: 62.1 °C

Sequence: GGCGAAGAAATTCGCC ((((((....))))))
- folding enthalpy [1]: -36.2 kcal/mol
- Tm [2]: 63.1 °C

Sequence: GGCGACCGAAAGGTAGCC (((.(((....))).)))
- folding enthalpy [1]: -26.2 kcal/mol
- Tm [2]: 69 °C

Sequence: GGCGACGAAAGTCAGCC ((((((....))).)))
- folding enthalpy [1]: -28.1 kcal/mol
- Tm [2]: 65.6 °C

Sequence: GGCGACGAAAGTCCGGCC ((((((....)))..)))
- folding enthalpy [1]: -21.7 kcal/mol
- Tm [2]: 51.5 °C

Sequence: GGCGACGGAAACGTTGCC (((.(((....))).)))
- folding enthalpy [1]: -48.8 kcal/mol
- Tm [2]: 65 °C

Sequence: GGCGAGAAATCGCC (((((....)))))
- folding enthalpy [1]: -26.4 kcal/mol
- Tm [2]: 65.5 °C

Sequence: GGCGAGTCGAAAGACGCC (((..(((....))))))
- folding enthalpy [1]: -22.2 kcal/mol
- Tm [2]: 56.3 °C

Sequence: GGCGATCCGAAAGGAGCC (((..(((....))))))
- folding enthalpy [1]: -35.4 kcal/mol
- Tm [2]: 53.9 °C

Sequence: GGCGATCGAAAGATTGCC (((.(((....))).)))
- folding enthalpy [1]: -46.7 kcal/mol
- Tm [2]: 62.9 °C

Sequence: GGCGATGCGAAAGCAGCC (((..(((....))))))
- folding enthalpy [1]: -19.5 kcal/mol
- Tm [2]: 58.5 °C

Sequence: GGCGATTCGAAAGAAGCC (((..(((....))))))
- folding enthalpy [1]: -23.2 kcal/mol
- Tm [2]: 46.4 °C

Sequence: GGCGCAGGAAACCGCGCC (((((.(....).)))))
- folding enthalpy [1]: -37.3 kcal/mol
- Tm [2]: 68.8 °C

Sequence: GGCGCAGGAAACTGTGCC (((.(((....))).)))
- folding enthalpy [1]: -47.6 kcal/mol
- Tm [2]: 61.2 °C

Sequence: GGCGCCGAAAGGCATGCC ((((((....)))..)))
- folding enthalpy [1]: -19.2 kcal/mol
- Tm [2]: 59.7 °C

Sequence: GGCGCTACGAAAGTAGCC (((..(((....))))))
- folding enthalpy [1]: -9.44 kcal/mol
- Tm [2]: 49.4 °C

Sequence: GGCGCTGGAAACAGTGCC (((.(((....))).)))
- folding enthalpy [1]: -49.2 kcal/mol
- Tm [2]: 62.6 °C

Sequence: GGCGCTTCGAAAGAAGCC (((..(((....))))))
- folding enthalpy [1]: -9.84 kcal/mol
- Tm [2]: 47.8 °C

Sequence: GGCGGAGCGAAAGCTGCC (((..(((....))))))
- folding enthalpy [1]: -17 kcal/mol
- Tm [2]: 52.3 °C

Sequence: GGCGGCGAAAGCCACGCC ((((((....)))..)))
- folding enthalpy [1]: -17.1 kcal/mol
- Tm [2]: 63.6 °C

Sequence: GGCGGCGAAAGCCCTGCC ((((((....)))..)))
- folding enthalpy [1]: -20.1 kcal/mol
- Tm [2]: 53.6 °C
